Source: ChEMBL document CHEMBL3861960, “Leoligin, the Major Lignan from Edelweiss (Leontopodium nivale subsp. alpinum), Promotes Cholesterol Efflux from THP-1 Macrophages” (J Nat Prod, 2016)

Tests used:
Assay type in all cases: functional
THP-1 [1] = assay: Effect on ATP13A3 protein expression in human THP1 cells at 10 uM after 24 hrs by proteome analysis relative to control
In short: (§1)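 PMA-differentiated THP-1 macrophages given 10 μM compound or DMSO for 24 h, then lysed in TRIzol. Proteins reduced with DTT, alkylated with iodoacetamide, digested with trypsin (1:50 w/w) for 16 h at 30 °C. Biological replicates pooled, analysed by LC-MS/MS on an Orbitrap Velos Pro with a 4 h gradient, FDR ≤0.05. Only unique peptides used; log2 peptide ratios averaged per protein and tested by one-sample t test versus vehicle.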

THP-1 [2] = assay: Effect on DYNLL2 protein expression in human THP1 cells at 10 uM after 24 hrs by proteome analysis relative to control; in short: as §1
THP-1 [3] = assay: Effect on TOMM20 protein expression in human THP1 cells at 10 uM after 24 hrs by proteome analysis relative to control; in short: as §1
THP-1 [4] = assay: Effect on CELSR3 protein expression in human THP1 cells at 10 uM after 24 hrs by proteome analysis relative to control; in short: as §1
THP-1 [5] = assay: Effect on NBEA protein expression in human THP1 cells at 10 uM after 24 hrs by proteome analysis relative to control; in short: as §1
THP-1 [6] = assay: Effect on ART4 protein expression in human THP1 cells at 10 uM after 24 hrs by proteome analysis relative to control; in short: as §1
THP-1 [7] = assay: Effect on DBI protein expression in human THP1 cells at 10 uM after 24 hrs by proteome analysis relative to control; in short: as §1
THP-1 [8] = assay: Effect on CYP1B1 protein expression in human THP1 cells at 10 uM after 24 hrs by proteome analysis relative to control; in short: as §1
THP-1 [9] = assay: Effect on SPCS1 protein expression in human THP1 cells at 10 uM after 24 hrs by proteome analysis relative to control; in short: as §1
THP-1 [10] = assay: Effect on TUSC2 protein expression in human THP1 cells at 10 uM after 24 hrs by proteome analysis relative to control; in short: as §1
THP-1 [11] = assay: Effect on PLAUR protein expression in human THP1 cells at 10 uM after 24 hrs by proteome analysis relative to control; in short: as §1
THP-1 [12] = assay: Effect on TUBA1A protein expression in human THP1 cells at 10 uM after 24 hrs by proteome analysis relative to control; in short: as §1
THP-1 [13] = assay: Effect on CDK12 protein expression in human THP1 cells at 10 uM after 24 hrs by proteome analysis relative to control; in short: as §1
THP-1 [14] = assay: Effect on COMMD1 protein expression in human THP1 cells at 10 uM after 24 hrs by proteome analysis relative to control; in short: as §1
THP-1 [15] = assay: Effect on BHLHA15 protein expression in human THP1 cells at 10 uM after 24 hrs by proteome analysis relative to control; in short: as §1
THP-1 [16] = assay: Effect on TARBP1 protein expression in human THP1 cells at 10 uM after 24 hrs by proteome analysis relative to control; in short: as §1
THP-1 [17] = assay: Effect on DNHD1 protein expression in human THP1 cells at 10 uM after 24 hrs by proteome analysis relative to control; in short: as §1
THP-1 [18] = assay: Effect on SDE2 protein expression in human THP1 cells at 10 uM after 24 hrs by proteome analysis relative to control; in short: as §1
THP-1 [19] = assay: Effect on P4HTM protein expression in human THP1 cells at 10 uM after 24 hrs by proteome analysis relative to control; in short: as §1
THP-1 [20] = assay: Effect on HIST2H2AC protein expression in human THP1 cells at 10 uM after 24 hrs by proteome analysis relative to control; in short: as §1
THP-1 [21] = assay: Effect on CUL7 protein expression in human THP1 cells at 10 uM after 24 hrs by proteome analysis relative to control; in short: as §1
THP-1 [22] = assay: Effect on HIST1H2AB protein expression in human THP1 cells at 10 uM after 24 hrs by proteome analysis relative to control; in short: as §1
THP-1 [23] = assay: Effect on MCM8 protein expression in human THP1 cells at 10 uM after 24 hrs by proteome analysis relative to control; in short: as §1
THP-1 [24] = assay: Effect on DNAH9 protein expression in human THP1 cells at 10 uM after 24 hrs by proteome analysis relative to control; in short: as §1
THP-1 [25] = assay: Effect on MAGEBS protein expression in human THP1 cells at 10 uM after 24 hrs by proteome analysis relative to control; in short: as §1
THP-1 [26] = assay: Effect on of ABCA1 protein expression in human THP1 cells at 10 uM after 24 hrs by proteome analysis relative to control

C/C=C(/C)C(=O)OC[C@H]1[C@@H](Cc2ccc(OC)c(OC)c2)CO[C@@H]1c1ccc(OC)c(OC)c1
fold change (FC) (THP-1 [1]): 1.7
fold change (FC) (THP-1 [2]): 1.7
fold change (FC) (THP-1 [3]): 1.6
fold change (FC) (THP-1 [4]): 1.6
fold change (FC) (THP-1 [5]): 1.6
fold change (FC) (THP-1 [6]): 1.6
fold change (FC) (THP-1 [7]): 1.6
fold change (FC) (THP-1 [8]): 1.6
fold change (FC) (THP-1 [9]): 1.6
fold change (FC) (THP-1 [10]): 1.5
fold change (FC) (THP-1 [11]): 1.5
fold change (FC) (THP-1 [12]): 1.5
fold change (FC) (THP-1 [13]): 1.5
fold change (FC) (THP-1 [14]): 1.5
fold change (FC) (THP-1 [15]): 0.7
fold change (FC) (THP-1 [16]): 0.6
fold change (FC) (THP-1 [17]): 0.6
fold change (FC) (THP-1 [18]): 0.6
fold change (FC) (THP-1 [19]): 0.6
fold change (FC) (THP-1 [20]): 0.6
fold change (FC) (THP-1 [21]): 0.6
fold change (FC) (THP-1 [22]): 0.6
fold change (FC) (THP-1 [23]): 0.5
fold change (FC) (THP-1 [24]): 0.4
fold change (FC) (THP-1 [25]): 0.4
fold change (FC) (THP-1 [26]): 1.1
